Data published in ChEMBL document CHEMBL1130167, “NMR-based discovery of lead inhibitors that block DNA binding of the human papillomavirus E2 protein” (J Med Chem, 1997).

tested on: Nucleic Acid; assay: Compound was tested for inhibition activity against HPV-E2 DNA-binding domain (DBD) (human papillomavirus E2) binding to DNA; assay type: nucleic-acid assay
Summary of the method: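 Filter-binding assay: binding reactions at room temperature for 10 min in binding buffer (20 mM Tris-HCl pH 7.5, 100 mM NaCl, 5 mM DTT, 1 mM EDTA, BSA) with 4 nM DNA and 400 nM E2 DBD. Compounds were added from DMSO stocks at various concentrations. Mixtures were filtered through nitrocellulose, washed with buffer lacking BSA and counted by scintillation. IC50 was read from concentration versus percent inhibition plots.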

Question: With `O=C(O)/C=C/C=C/c1cccc(Oc2cc(Cl)cc(Cl)c2)c1` as the molecule, how does the IC50 read?
Answer: 10 µM

Question: With `O=C(O)/C=C/C=C/c1ccc(Oc2ccccc2)cc1` as the molecule, how does the IC50 read?
Answer: 75 µM

Question: How did the IC50 turn out when `O=C(O)c1ccc(-c2cc(Cl)cc(Cl)c2)cc1` was run?
Answer: 150 µM

Question: For `O=C(O)c1ccc(-c2ccccc2)cc1`, which IC50 is on record?
Answer: > 1000 µM

Question: Which IC50 does the source give for `O=C(O)CCCc1ccc(Oc2ccccc2)cc1` here?
Answer: > 1000 µM

biological target: Regulatory protein E2 (Human papillomavirus type 31); assay: Dissociation constant after binding to human papillomavirus E2 DNA-binding domain (DBD) by observing the changes in [15N]-HSQC spectra.

Question: For `CN(C)c1ccc(-c2ccc(C(=O)O)cc2)cc1`, which Kd is on record?
Answer: 6800 µM

Question: How did the Kd turn out when `Cc1ccccc1-c1ccc(C(=O)O)cc1` was run?
Answer: 2700 µM

Question: With `O=C(O)c1ccc(-c2cccc(Cl)c2)cc1` as the molecule, how does the Kd read?
Answer: 1200 µM

Question: `O=C(O)c1ccc(-c2ccc(Oc3ccccc3)cc2)cc1` was tested. Which Kd did it give?
Answer: 2100 µM

Question: For `Cc1cccc(-c2ccc(C(=O)O)cc2)c1`, which Kd is on record?
Answer: 1900 µM

Question: For `O=C(O)c1ccc(-c2cccc(F)c2)cc1`, which Kd is on record?
Answer: 1600 µM

Question: `O=C(O)/C=C/C=C/c1ccc(Oc2ccccc2)cc1` was tested. Which Kd did it give?
Answer: 350 µM

Question: With `O=C(O)CCCCc1ccc(Oc2ccccc2)cc1` as the molecule, how does the Kd read?
Answer: 850 µM

Question: Which Kd does the source give for `O=C(O)c1ccc(-c2cc(Cl)cc(Cl)c2)cc1` here?
Answer: 60 µM

Question: With `O=C(O)c1ccc(-c2ccc(Cl)c(Cl)c2)cc1` as the molecule, how does the Kd read?
Answer: 6600 µM

Question: With `O=C(O)Cc1cccc(Oc2ccccc2)c1` as the molecule, how does the Kd read?
Answer: > 10000 µM

Question: How did the Kd turn out when `O=C(O)c1ccc(-c2ccc(Cl)cc2Cl)cc1` was run?
Answer: 3500 µM

Question: Which Kd does the source give for `Nc1cccc(-c2ccc(C(=O)O)cc2)c1` here?
Answer: > 10000 µM

Question: For `O=C(O)c1ccc(-c2ccc(C(F)(F)F)cc2)cc1`, which Kd is on record?
Answer: 1500 µM

Question: For `COc1ccc(-c2ccc(C(=O)O)cc2)cc1`, which Kd is on record?
Answer: 8800 µM

Question: How did the Kd turn out when `O=C(O)c1ccc(-c2cc(C(F)(F)F)cc(C(F)(F)F)c2)cc1` was run?
Answer: > 10000 µM

Question: `O=C(O)c1ccc(-c2ccc([N+](=O)[O-])c(Cl)c2)cc1` was tested. Which Kd did it give?
Answer: > 10000 µM

Question: With `O=C(O)c1ccc(-c2cccc(C(F)(F)F)c2)cc1` as the molecule, how does the Kd read?
Answer: 320 µM

Question: `O=C(O)CCCc1ccc(Oc2ccccc2)cc1` was tested. Which Kd did it give?
Answer: 1900 µM

Question: With `CC(C)(C)c1ccc(-c2ccc(C(=O)O)cc2)cc1` as the molecule, how does the Kd read?
Answer: > 10000 µM

Question: With `O=C(O)c1ccc(-c2cccc([N+](=O)[O-])c2)cc1` as the molecule, how does the Kd read?
Answer: 8900 µM

Question: With `O=C(O)CCc1ccc(Oc2ccccc2)cc1` as the molecule, how does the Kd read?
Answer: 2300 µM

Question: Which Kd does the source give for `COc1ccccc1-c1ccc(C(=O)O)cc1` here?
Answer: 1700 µM

Question: `O=C(O)c1ccc(-c2ccc(O)cc2)cc1` was tested. Which Kd did it give?
Answer: > 10000 µM
